Assay results published in ChEMBL document CHEMBL4689842, “EUbOPEN Chemogenomics Library wave 1” (2021).
Where “and” joins values, the source holds several entries; their conditions need not be identical. Equal entries are not always repeated.

Test system: Fibroblast
Assay: Multiplex assay against human fibroblast
Format: toxicity, cell-based
Procedure, shortened: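 Values for tubulin, mitochondrial-mass and membrane-permeability phenotypes are per cents of cells with healthy nuclei. These cells were identified by CellPathfinder machine-learning gating of live cells that had been stained at seeding with Hoechst33342, BioTracker Green Microtubule Cytoskeleton Dye, MitoTracker Red and Annexin V Alexa Fluor 680 and imaged on a CQ1 microscope at 37°C and 5% CO2 after compound addition. The gating first set Hoechst high-intensity objects apart from normal cells, then split normal cells into healthy, pyknosed or fragmented nuclei, and pyknosed cells into mitotic or apoptotic.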

[1] = 12 h, 1 µM, compound concentration 1 uM, replicate 1
[2] = 12 h, 1 µM, compound concentration 1 uM, replicate 2
[3] = 12 h, 10 µM, compound concentration 10 uM, replicate 1
[4] = 12 h, 10 µM, compound concentration 10 uM, replicate 2
[5] = 24 h, 1 µM, compound concentration 1 uM, replicate 1
[6] = 24 h, 1 µM, compound concentration 1 uM, replicate 2
[7] = 24 h, 10 µM, compound concentration 10 uM, replicate 1
[8] = 24 h, 10 µM, compound concentration 10 uM, replicate 2
[9] = 48 h, 1 µM, compound concentration 1 uM, replicate 1
[10] = 48 h, 1 µM, compound concentration 1 uM, replicate 2
[11] = 48 h, 10 µM, compound concentration 10 uM, replicate 1
[12] = 48 h, 10 µM, compound concentration 10 uM, replicate 2

CNCc1ccc(-c2cc(-c3nc(-c4ccc(S(=O)(=O)C(C)C)cc4)cnc3N)on2)cc1 [BERZOSERTIB]
Population Apoptotic (%) [1]: 45% and 78%
Population Fragmented Nuclei (%) [1]: 22% and 31%
Population Hoechst High Intensity Objects (%) [1]: 63% and 99%
Population Membrane Permeable-Phenotype (%) [1]: 1%
Population Mitochondria Different-Phenotype (%) [1]: 0%
Population Mitotic Cells (%) [1]: 54% and 21%
Population Pyknosed Nuclei (%) [1]: 54% and 63%
Population Apoptotic (%) [2]: 47% and 100%
Population Fragmented Nuclei (%) [2]: 47% and 96%
Population Hoechst High Intensity Objects (%) [2]: 68% and 95%
Population Membrane Permeable-Phenotype (%) [2]: 14% and 0%
Population Mitochondria Different-Phenotype (%) [2]: 4%
Population Tubulin-Different-Phenotype (%) [2]: 0%
Population Apoptotic (%) [3]: 51% and 76%
Population Fragmented Nuclei (%) [3]: 24% and 41%
Population Healthy Nuclei (%) [3]: 21%
Population Hoechst High Intensity Objects (%) [3]: 64% and 99%
Population Membrane Permeable-Phenotype (%) [3]: 5%
Population Mitochondria Different-Phenotype (%) [3]: 1%
Population Mitotic Cells (%) [3]: 48% and 23%
Population Pyknosed Nuclei (%) [3]: 54%
Population Tubulin-Different-Phenotype (%) [3]: 8%
Total Cell Count [3]: 976 and 2548
Population Apoptotic (%) [4]: 48% and 100%
Population Fragmented Nuclei (%) [4]: 54% and 93%
Population Hoechst High Intensity Objects (%) [4]: 69% and 96%
Population Membrane Permeable-Phenotype (%) [4]: 12% and 0%
Population Mitochondria Different-Phenotype (%) [4]: 6% and 0%
Population Tubulin-Different-Phenotype (%) [4]: 3% and 0%
Population Fragmented Nuclei (%) [5]: 66% and 26%
Population Hoechst High Intensity Objects (%) [5]: 99% and 67%
Population Membrane Permeable-Phenotype (%) [5]: 0% and 1%
Population Mitochondria Different-Phenotype (%) [5]: 0%
Population Mitotic Cells (%) [5]: 100% and 57%
Population Pyknosed Nuclei (%) [5]: 33% and 40%
Population Tubulin-Different-Phenotype (%) [5]: 0%
Population Apoptotic (%) [6]: 37% and 100%
Population Fragmented Nuclei (%) [6]: 53% and 94%
Population Hoechst High Intensity Objects (%) [6]: 69% and 96%
Population Membrane Permeable-Phenotype (%) [6]: 25%
Population Mitochondria Different-Phenotype (%) [6]: 12%
Population Fragmented Nuclei (%) [7]: 0% and 19%
Population Hoechst High Intensity Objects (%) [7]: 100% and 68%
Population Membrane Permeable-Phenotype (%) [7]: 0% and 8%
Population Mitochondria Different-Phenotype (%) [7]: 0%
Population Tubulin-Different-Phenotype (%) [7]: 0%
Population Apoptotic (%) [8]: 54%
Population Fragmented Nuclei (%) [8]: 93% and 42%
Population Hoechst High Intensity Objects (%) [8]: 97% and 74%
Population Mitochondria Different-Phenotype (%) [8]: 7%
Population Mitotic Cells (%) [8]: 45%
Population Pyknosed Nuclei (%) [8]: 33%
Population Tubulin-Different-Phenotype (%) [8]: 11%

O=C(NCCCC1CCCCC1)c1ccc(CNC(=O)c2cnn(-c3ccccc3)c2C(F)(F)F)cc1 [SR-321]
Population Apoptotic (%) [1]: 68% [middle of 4 runs]
Population Fragmented Nuclei (%) [1]: 20% and 21% and 28%
Population Healthy Nuclei (%) [1]: 35% and 39% and 42%
Population Hoechst High Intensity Objects (%) [1]: 12% and 11% and 10%
Population Mitochondria Different-Phenotype (%) [1]: 13% [middle of 4 runs]
Population Mitotic Cells (%) [1]: 36% [middle of 4 runs]
Population Normal (%) [1]: 87% and 88% and 89%
Population Pyknosed Nuclei (%) [1]: 39% [middle of 4 runs]
Total Cell Count [1]: 176 [middle of 4 runs]
Population Membrane Permeable-Phenotype (%) [2]: 14% and 0% and 22%
Population Normal (%) [2]: 91% and 78% and 92% and 56%
Population Pyknosed Nuclei (%) [2]: 5% and 6% and 4%
Total Cell Count [2]: 72 [middle of 4 runs]
Population Apoptotic (%) [3]: 50% and 60% and 77%
Population Fragmented Nuclei (%) [3]: 23% [middle of 4 runs]
Population Healthy Nuclei (%) [3]: 36% and 34% and 55%
Population Hoechst High Intensity Objects (%) [3]: 10% and 9% and 6%
Population Mitotic Cells (%) [3]: 49% [middle of 4 runs]
Population Normal (%) [3]: 89% and 90% and 93%
Population Pyknosed Nuclei (%) [3]: 46% and 38% and 43%
Total Cell Count [3]: 161 [middle of 4 runs]
Population Healthy Nuclei (%) [4]: 71% and 66% and 69%
Population Membrane Permeable-Phenotype (%) [4]: 5% and 2% and 0%
Population Mitotic Cells (%) [4]: 80% and 81% and 44%
Population Normal (%) [4]: 73% and 94% and 91% and 70%
Total Cell Count [4]: 103 [middle of 4 runs]
Population Apoptotic (%) [5]: 31% and 58% and 66%
Population Fragmented Nuclei (%) [5]: 20% [middle of 4 runs]
Population Healthy Nuclei (%) [5]: 48% [middle of 4 runs]
Population Hoechst High Intensity Objects (%) [5]: 13% [middle of 4 runs]
Population Mitochondria Different-Phenotype (%) [5]: 6% [middle of 4 runs]
Population Mitotic Cells (%) [5]: 68% and 41% and 33%
Population Normal (%) [5]: 86% and 90% and 82% and 87%
Population Pyknosed Nuclei (%) [5]: 33% [middle of 4 runs]
Total Cell Count [5]: 174 [middle of 4 runs]
Population Membrane Permeable-Phenotype (%) [6]: 4% [middle of 4 runs]
Population Mitochondria Different-Phenotype (%) [6]: 19% and 12% and 7%
Population Mitotic Cells (%) [6]: 100% and 40% and 60%
Population Normal (%) [6]: 85% and 95% and 89% and 56%
Total Cell Count [6]: 79 [middle of 4 runs]
Population Apoptotic (%) [7]: 50% and 57% and 51% and 64%
Population Fragmented Nuclei (%) [7]: 16% and 31% and 23%
Population Healthy Nuclei (%) [7]: 42% [middle of 4 runs]
Population Hoechst High Intensity Objects (%) [7]: 12% [middle of 4 runs]
Population Mitotic Cells (%) [7]: 49% and 42% and 48% and 35%
Population Normal (%) [7]: 85% and 90% and 89% and 87%
Population Pyknosed Nuclei (%) [7]: 46% and 36% and 34%
Total Cell Count [7]: 148 [middle of 4 runs]
Population Apoptotic (%) [8]: 33% and 44%
Population Fragmented Nuclei (%) [8]: 20% and 42%
Population Healthy Nuclei (%) [8]: 67% and 65% and 40%
Population Membrane Permeable-Phenotype (%) [8]: 4% [middle of 4 runs]
Population Mitotic Cells (%) [8]: 50% and 66% and 55%
Population Normal (%) [8]: 93% and 81% and 92% and 63%
Population Pyknosed Nuclei (%) [8]: 15% [middle of 4 runs]
Total Cell Count [8]: 103 [middle of 4 runs]
Population Apoptotic (%) [9]: 75% and 54% and 59%
Population Fragmented Nuclei (%) [9]: 29% and 25% and 21%
Population Healthy Nuclei (%) [9]: 44% and 51% and 53%
Population Hoechst High Intensity Objects (%) [9]: 16% and 14% and 15%
Population Membrane Permeable-Phenotype (%) [9]: 36% and 26% and 20%
Population Mitochondria Different-Phenotype (%) [9]: 2% and 6%
Population Mitotic Cells (%) [9]: 24% and 45% and 40%
Population Normal (%) [9]: 83% and 85% and 84%
Population Pyknosed Nuclei (%) [9]: 26% and 22% and 24%
Population Tubulin-Different-Phenotype (%) [9]: 38% and 34% and 20%
Total Cell Count [9]: 132 and 170 and 130
Population Fragmented Nuclei (%) [10]: 14% and 19% and 13%
Population Healthy Nuclei (%) [10]: 85% and 80%
Population Hoechst High Intensity Objects (%) [10]: 13% and 9%
Population Membrane Permeable-Phenotype (%) [10]: 16% and 10%
Population Mitochondria Different-Phenotype (%) [10]: 1% and 0%
Population Mitotic Cells (%) [10]: 0%
Population Normal (%) [10]: 86% and 90%
Population Pyknosed Nuclei (%) [10]: 1% and 0%
Population Tubulin-Different-Phenotype (%) [10]: 28% and 17% and 14%
Total Cell Count [10]: 116 and 92 and 152
Population Apoptotic (%) [11]: 63% and 65% and 75%
Population Fragmented Nuclei (%) [11]: 27% and 40% and 39%
Population Healthy Nuclei (%) [11]: 39% and 42%
Population Hoechst High Intensity Objects (%) [11]: 15% and 13% and 9%
Population Membrane Permeable-Phenotype (%) [11]: 15% and 23% and 22%
Population Mitochondria Different-Phenotype (%) [11]: 10% and 23% and 14%
Population Mitotic Cells (%) [11]: 36% and 35% and 24%
Population Normal (%) [11]: 84% and 86% and 90%
Population Pyknosed Nuclei (%) [11]: 33% and 16% and 21%
Population Tubulin-Different-Phenotype (%) [11]: 46% and 52% and 68%
Total Cell Count [11]: 117 and 138 and 152
Population Apoptotic (%) [12]: 50% and 100%
Population Fragmented Nuclei (%) [12]: 21%
Population Healthy Nuclei (%) [12]: 68% and 76% and 75%
Population Hoechst High Intensity Objects (%) [12]: 8% and 14%
Population Mitochondria Different-Phenotype (%) [12]: 7% and 5% and 11%
Population Normal (%) [12]: 91% and 85%
Population Tubulin-Different-Phenotype (%) [12]: 67% and 60% and 42%
Total Cell Count [12]: 108 and 85 and 70
